Test system: MS2 coat protein
Assay: apparent Kd, MS2 coat protein; higher = weaker binding; RNA-MaP array; FMN 200 µM where present
Summary of the method: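 Stalled E. coli RNA polymerase transcribed the designs on Illumina sequencing-chip clusters. SNAP-549-labelled MS2 coat protein was titrated from 0.7 or 1.5 nM, doubling to 3 µM, without and then with constant ligand, in 100 mM Tris-HCl pH 7.5, 80 mM KCl, 4 mM MgCl2, BSA, DTT, yeast tRNA and Tween-20. Per-cluster binding curves were fitted to green signal normalised to red-channel RNA signal and control-cluster median Fmax. The apparent Kd is the median of the filtered fits.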

[1] = designed as: OFF switch for flavin mononucleotide, no ligand
[2] = ligand present: flavin mononucleotide, designed as: OFF switch for flavin mononucleotide
[3] = designed as: ON switch for flavin mononucleotide, no ligand
[4] = ligand present: flavin mononucleotide, designed as: ON switch for flavin mononucleotide

## CGCUCAAGAGAGAAGGAUAGAGUCAGAAGGCGUUACAUGAGGAUCACCCAUGUAUAGUAGUGUAACGAGGAUAUGAAAUGAGCG
[1]
  apparent Kd: 194 nM
[2]
  apparent Kd: 250 nM

## GGUGCACGCACAGGAUAUCCGGCGGAGCUCGUCGGAGAAGGGUGACAUGAGGAUCACCCAUGUACGUGCAACUCAGUUUGAGAG
[3]
  apparent Kd: 59.8 nM
[4]
  apparent Kd: 32.1 nM

## UCGGUGACAGGAUAUACAUGAGGAUCACCCAUGUUAAGAAGAGAAAGGGCAGGAAGAGGUAGAAGGGUCGCUGU
[1]
  apparent Kd: 51.7 nM
[2]
  apparent Kd: 69 nM

## AUUUUAUAAUAGAAGGUAGACUUCAUGAGGAUCACCCAUGUGUUGGUACUAAGGAUAUGUAAUAACAUGAGGAUCACCCAUGUC
[3]
  apparent Kd: 53.3 nM
[4]
  apparent Kd: 51.7 nM

## ACGUAUCAUGUAGGAUAUGACCCAGGAACUUGGUCAGAAGGACAUGAGGAUCACCCAUGUAGAGUAUGUUAGGAUGACGUAUGC
[1]
  apparent Kd: 114 nM
[2]
  apparent Kd: 150 nM

## AUAUGAAAGAUAGGAUAUACUGAGGUUGAAUGGGUAGAAGGAUCGAUAGUGGAGAAUACAUGAGGAUCACCCAUGUUGUGGAUU
[3]
  apparent Kd: 828 nM
[4]
  apparent Kd: 353 nM

## AGUAACAGAGGAUAUACUAUUUUAUGUGUUUGUUGUUUUAAACAUGAGGAUCACCCAUGUAGAAGGCUGAAUAA
[1]
  apparent Kd: 21.4 nM
[2]
  apparent Kd: 24.1 nM

## GUGGGACAUGAGGAUCACCCAUGUGGGAGGGAACGAGGAUAUGUGAGGAGCGAGAAGUGAACAGAAGGCGUGGUUG
[3]
  apparent Kd: 82.8 nM
[4]
  apparent Kd: 51.4 nM

## GACAUACAUGAGGAUCACCCAUGUUCAAGCGGACAAGGAUAUGUGUGGAAACCAUACUAUACAGAAGGUGUCUGUC
[3]
  apparent Kd: 25.9 nM
[4]
  apparent Kd: 17.1 nM

## CUGAAGUCAGGAUAUUGUUAAUUUAGUUGUUUGUAUUAGUUCGAGAAGGGACAUGAGGAUCACCCAUGUAAGUC
[1]
  apparent Kd: 32 nM
[2]
  apparent Kd: 27.1 nM

## UCGCGGUGAGGAUAUAGGUCAAUGCAGGGUCACCAGAUUGCCUAGAAGGCACAUGAGGAUCACCCAUGUGGUAG
[1]
  apparent Kd: 49 nM
[2]
  apparent Kd: 157 nM

## UCCUGGCGAGGAUAUACAAUGUUUUUCGCGUUUUGUUUCGAACAUGAGGAUCACCCAUGUAGAAGGUGCUACUG
[1]
  apparent Kd: 38.3 nM
[2]
  apparent Kd: 41 nM

## AGAUGAUGAUGUUAUCUUCGUCGGACAUGAGGAUCACCCAUGUAGGAUAUGCUACUCAAAGAGUAGCAGAAGGACAUGUAUCUU
[1]
  apparent Kd: 25.4 nM
[2]
  apparent Kd: 113 nM

## GCUGCCGCUGCAGGAUAUCAGCACGUGUAGUGCUGAGAAGGGCACAUGAGGAUCACCCAUGUGAUCAAUUAAUAAGCGUGCAGC
[1]
  apparent Kd: 6.86 nM
[2]
  apparent Kd: 16.5 nM

## GGAUAGGACAGAGGAUAUACGUGCUAGGGAUACUAGCAAAAUUUCCUCACAUGAGGAUCACCCAUGUAGAAGGCUGUCCUAUCG
[1]
  apparent Kd: 16.1 nM
[2]
  apparent Kd: 416 nM

## AAAACACAUGAGGAUCACCCAUGUGAGGAUAUGUCCAUGCUCGGCAAACCGGGCAUGGACAGAAGGCACAUAAA
[1]
  apparent Kd: 45 nM
[2]
  apparent Kd: 46.7 nM

## AACAGCACAGGAUAUACAUGAGGAUCACCCAUGUGAGAAUUAAGUGGCGUACCACAAAGUAGAAGGGUGCUGGA
[1]
  apparent Kd: 37.1 nM
[2]
  apparent Kd: 286 nM

## CCGGAAUUACAGGAUAUAGGAGUCGAUAGACACCUAGAAGGGUAGACAUGAGGAUCACCCAUGUGUCCUACCGG
[1]
  apparent Kd: 273 nM
[2]
  apparent Kd: 182 nM

## CCUAAGGACACAGGAUAUAGCGUGGUGGCUGGGCUCCAACGACAAGCGGCGCUAGAAGGGUGACCACAUGAGGAUCACCCAUGU
[3]
  apparent Kd: 754 nM
[4]
  apparent Kd: 218 nM

## UGAAAACAUGAGGAUCACCCAUGUAAAAACAUGGGAGGAUAUUGAAAAAAAAAAAAAAAACAAGAAGGCCCAAAAA
[3]
  apparent Kd: 386 nM
[4]
  apparent Kd: 137 nM

Source: the EternaBench riboswitch data
